We go through 5 molecules from paper PMC8585696 (Immunity, 2021).

In one experiment the test system is C. albicans. Nature of the experiment: lung fungal burden. In kind it is in vivo. The method, boiled down:
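Whole-lung C. albicans CFU was counted in C57BL/6 mice 24 h after the last of 8 intranasal challenges (1 × 10^5 viable cells in saline, every other day). Dkk-1 inhibitor or recombinant mouse Dkk-1 (5 μg/kg) was given i.p. together with each challenge.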

Experiment [1] deals with C57BL/6 mice. Nature of the experiment: cytokines from lung by ELISA. The format is in vivo, mouse. In outline:
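C57BL/6 mice received 1 × 10^5 viable C. albicans intranasally every other day for 8 challenges. Fungal cells were thawed (>95% viable), washed and suspended in normal saline. Dkk-1 inhibitor (10 or 20 μg/kg) or recombinant mouse Dkk-1 (5 μg/kg) was given i.p. at each challenge. Lungs were taken 24 h after the last challenge, and cytokines in lung homogenate supernatants were measured by ELISA (TMB, 450 nm).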
On the technique in general: An ELISA detects its analyte on a solid surface through an enzyme-linked reagent.

The test system of experiment [2] is C57BL/6 mice. The experiment is described as follows: BALF inflammatory cell counts. In kind it is in vivo, mouse. The note with it: C. albicans intranasal, inhibitor 10 or 20 μg/kg i.p., Figure 2I.
The subject of the next experiment is Dkk-1. To be noted: ref Chae et al., 2016; cited from earlier work.
Experiment [3] has as its system GP1bα. The experiment is described as follows: GP1bα pulldown from human platelet lysates. The format is binding. To be noted: 60 μg biotinylated bait, 1 h, 4°C, western blot; Figure 4E.
Experiment [4] relates to GP1bα. To be noted: through the A1 domain; ref Azuma et al., 1991; cited from earlier work.
Experiment [5] concerns human platelets (platelet-rich plasma). The experiment is described as follows: platelet aggregation assay. The format is cell-based. The note with it: collagen 2.5 μg/mL or increasing candidalysin, 5 min, Figure S4G.
Experiment [6] relates to C57BL/6 mice. The experiment is described as follows: allergic airway disease overall. In kind it is in vivo, mouse. The note with it: intraperitoneal route, no fungus; data not shown.
The test system of experiment [7] is GATA3^+ Th2 and RORγt^+ Th17 cells. The experiment is described as follows: lung T cell quantitation by flow cytometry. The format is in vivo, mouse. To be noted: ece1Δ/Δ C. albicans intranasal; Dkk-1 5 μg/kg i.p.; Figures 3F, 3G. The method, boiled down: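 Mice were challenged with C. albicans (1 × 10^5 viable cells) intranasally every other day ×8, with recombinant mouse Dkk-1 (5 μg/kg i.p.) at each challenge, and analyzed 24 h after the final challenge. Erythrocytes in total lung cells were lysed with ACK. Cells were stained for live/dead, CD45, CD3 and CD4, split into 3 groups, fixed and permeabilized, then stained for T-bet, GATA3 or RORγt. Results are given as percentages and absolute counts.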
In general terms: A flow cytometer gives signals particle by particle.

The test system of experiment [8] is C57BL/6 mice. The experiment is described as follows: airway hyperresponsiveness. In kind it is in vivo, mouse. To be noted: ece1Δ/Δ C. albicans intranasal; Dkk-1 5 μg/kg i.p.; Figure 3B.

For `NCC1CCN(c2nccc(-c3ccc4ccccc4c3)n2)CC1` [WAY 262611], the “lung fungal burden under Dkk-1 inhibitor” value in the experiment on C. albicans (C. albicans intranasal, inhibitor i.p., Figure 2N) is given as “markedly elevated lung fungal burdens”. Further, the “secretion of IL-17 from whole lung under Dkk-1 inhibitor” value with C57BL/6 mice [1] (C. albicans intranasal, inhibitor 10 or 20 μg/kg i.p., Figure 2J) is on record as “inhibited secretion of IL-17”. Also, the “secretion of IL-1β, IL-6 and TNF under Dkk-1 inhibitor” value in the experiment on C57BL/6 mice [1] (C. albicans intranasal, inhibitor 10 or 20 μg/kg i.p., Figure 2K) was “not significantly affected”. In addition, in the experiment with C57BL/6 mice [2], the “BALF eosinophilia under Dkk-1 inhibitor” value was “most notably reducing BALF eosinophilia”. In the experiment on C57BL/6 mice [2] (dose-dependent), the “BALF inflammatory cell recruitment under Dkk-1 inhibitor” value is on record as “progressively reduced”. For the same molecule, in the experiment on Dkk-1, the “block of Dkk-1 in vivo” value is “previously shown to block this peptide in vivo”.

On to “IFKIIISKIQIVMGLNGIPIKVAGSQNIGMI [scrambled control (SC) peptide]”, for which the “association with GP1bα from human platelet lysates” value with GP1bα [3] is “but not its scrambled control peptide”.

As for “VWF A1A2A3 tridomain: recombinant human VWF A1, A2, A3 domains (Q1238-G1874) expressed in HEK293”, in the experiment on GP1bα [4], the “binding of VWF fragment to GP1bα” value is on record as “binds GP1bα through the A1 domain”.

As to collagen, the “platelet aggregation in vitro” value in experiment [5] is given as “in marked contrast to the activating GPIIb/IIIa ligand collagen”.

B1: Dkk-1: recombinant mouse Dkk-1 (5897-DK-010, R&D systems), Wnt pathway antagonist (protein, UniProt O54908 32-272, looked up)
Dickkopf-related protein 1: TLNSVLINSNAIKNLPPPLGGAGGQPGSAVSVAPGVLYEGGNKYQTLDNYQPYPCAEDEECGSDEYCSSPSRGAAGVGGVQICLACRKRRKRCMRHAMCCPGNYCKNGICMPSDHSHFPRGEIEESIIENLGNDHNAAAGDGYPRRTTLTSKIYHTKGQEGSVCLRSSDCAAGLCCARHFWSKICKPVLKEGQVCTKHKRKGSHGLEIFQRCYCGEGLACRIQKDHHQASNSSRLHTCQRH
In the case of B1, the “fungal lung burden with exogenous Dkk-1” value with C. albicans (ece1Δ/Δ C. albicans intranasal, Dkk-1 5 μg/kg i.p., Figure 3H) is “significantly reduced”. In addition, the “indices of allergic airway disease, Dkk-1 alone” value in the experiment with C57BL/6 mice [6] is reported as “no effect on any index of allergic airway disease”. In the experiment on C57BL/6 mice [1] (ece1Δ/Δ C. albicans intranasal, Dkk-1 5 μg/kg i.p., Figure 3D), the “secretion of lung Th2 cytokines, especially IL-4, and IL-17 with exogenous Dkk-1” value is on record as “markedly enhanced”. Moreover, in the experiment with C57BL/6 mice [1] (ece1Δ/Δ C. albicans intranasal, Dkk-1 5 μg/kg i.p., Figure 3E), the “secretion of innate pro-inflammatory cytokines with exogenous Dkk-1” value was “did not influence the secretion of innate pro-inflammatory cytokines”. Also, the “recruitment to lung of GATA3^+ Th2 and RORγt^+ Th17 cells with exogenous Dkk-1” value in experiment [7] was “markedly increase recruitment to lung”. Further, the “airway hyperresponsiveness with exogenous Dkk-1” value in the experiment with C57BL/6 mice [8] is on record as “significantly enhanced airway hyperresponsiveness”.
